ChEMBL document CHEMBL1156208, “Novel DNA-peptide interaction networks” (Bioorg Med Chem, 2010)
Calls of active or inactive are those of the source. The calls are words filed in the database; no cut-off is given here. Starred links: 1 amine or outer side, 2 acyl side, 3 side chain; linkers in the order of their positions; H or OH if unused. Non-standard residues stand in square brackets, D forms with d. Residues, ends and D or L forms follow the SMILES beside them. X1 = Cn1cc(N[*:1])cc1C(=O)[*:2]

Assays:
Assay type in all cases: nucleic-acid assay
Nucleic Acid [1] = test: Binding affinity to 5^-ATTTTCTCC-3^ sequence of [32P] labeled DNA at 2 uM after 120 mins by DNase1 foot printing
Procedure, shortened: (§1)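 5'-32P-labeled PCR duplexes (158-mer upper strand, 135-mer lower strand) were equilibrated with varying peptide concentrations in 5 mM sodium cacodylate, pH 6.5, at room temperature for 120 min. DNase I (final 0.009 unit/mL, limited to <30% digestion) was added for 10 min at 37 °C. Products were resolved on denaturing 8% polyacrylamide/8 M urea gels and band volumes integrated to give fractional saturation. Apparent K was taken as the peptide concentration at 50% saturation. Hill coefficient came from the slope of a least-squares Hill plot using at least six points.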

Nucleic Acid [2] = test: Binding affinity to 13-mer DNA duplex U4A-L4T assessed as conformational change after 60 mins by circular dichroism
Procedure, shortened: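 CD spectra were recorded at 37 °C after 60 min incubation. Difference spectra were obtained by subtracting the duplex-alone and peptide-alone contributions.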

Nucleic Acid [3] = test: Binding affinity to 5^-TTTCACA-3^ sequence of [32P] labeled DNA at 2 uM after 120 mins by DNase1 foot printing; procedure, shortened: as §1
Nucleic Acid [4] = test: Binding affinity to 5^-TTTTCTC-3^ sequence of [32P] labeled DNA at 2 uM after 120 mins by DNase1 foot printing; procedure, shortened: as §1
Nucleic Acid [5] = test: Binding affinity to 5^-GAGAAAATACC-3^ sequence of [32P] labeled DNA at 2 uM after 120 mins by DNase1 foot printing; procedure, shortened: as §1
Nucleic Acid [6] = test: Binding affinity to 5^-TTTC-3^ sequence of [32P] labeled DNA at 2 uM after 120 mins by DNase1 foot printing; procedure, shortened: as §1
Nucleic Acid [7] = test: Binding affinity to 5^-TTTTCTCC-3^ sequence of [32P] labeled DNA at 2 uM after 120 mins by DNase1 foot printing; procedure, shortened: as §1
Nucleic Acid [8] = test: Binding affinity to 5^-GGAGAAAATACC-3^ sequence of [32P] labeled DNA at 2 uM after 120 mins by DNase1 foot printing; procedure, shortened: as §1

| Ka (Nucleic Acid [1]) [M⁻¹] | Activity (Nucleic Acid [2]) | Ka (Nucleic Acid [3]) [M⁻¹] | Ka (Nucleic Acid [4]) [M⁻¹] | Ka (Nucleic Acid [5]) [M⁻¹] | Ka (Nucleic Acid [6]) [M⁻¹] | Ka (Nucleic Acid [7]) [M⁻¹] | Ka (Nucleic Acid [8]) [M⁻¹] | SMILES |
| --- | --- | --- | --- | --- | --- | --- | --- | --- |
| 9.7e+06 | Active | 8.4e+06 | – | – | – | – | – | Cn1cc(NC(=O)c2cc(NC(=O)[C@H](CCCCN)NC(=O)[C@H](CCCNC(=N)N)NC(=O)[C@@H]3CCCN3C(=O)[C@@H](N)Cc3cnc[nH]3)cn2C)cc1C(=O)Nc1cc(C(=O)Nc2cc(C(=O)N[C@@H](CCCNC(=N)N)C(N)=O)n(C)c2)n(C)c1 |
| – | Dose-dependent effect | – | 3.4e+06 | 2.7e+06 | – | – | – | Cn1cc(NC(=O)c2cc(NC(=O)[C@H](CCCCN)NC(=O)[C@H](CCCNC(=N)N)NC(=O)[C@@H]3CCCN3C(=O)[C@@H](N)Cc3cnc[nH]3)cn2C)cc1C(=O)Nc1cc(C(=O)Nc2cc(C(=O)N[C@@H](CCCCN)C(=O)N[C@@H](CCCNC(=N)N)C(N)=O)n(C)c2)n(C)c1 (H-HPRK[X1][X1][X1][X1]KR-NH2) |
| – | Active | – | – | – | 1.4e+06 | 3.6e+06 | 4.7e+06 | Cn1cc(NC(=O)c2cc(NC(=O)C(CCCCN)NC(=O)[C@H](CCCNC(=N)N)NC(=O)[C@@H]3C[C@@H](O)CN3C(=O)[C@@H](N)Cc3cnc[nH]3)cn2C)cc1C(=O)Nc1cc(C(=O)Nc2cc(C(=O)N[C@@H](CCCCN)C(=O)N[C@@H](CCCNC(=N)N)C(N)=O)n(C)c2)n(C)c1 (single isomer, unassigned) |
